Compound activity from PubChem.
ARNT TACC3 PPI – disruptors of ARNT/TACC3 protein interaction, primary screen, biochemical, AlphaScreen, single concentration. Transforming acidic coiled-coil-containing protein 3 (Homo sapiens), Q9Y6A5. AlphaScreen His-ARNT PAS-B/GST-TACC3 binding, luminescence; TACC3 fragment carries E629A point mutation. inhibition, % at 9.99 µM. 0.66% of 390,000 active;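 active = mean inhibition of replicates at least 50% and at least half of replicates each reaching 50%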
HTRA1 inhibitor – HTRA1 serine protease inhibitors, primary screen, biochemical, fluorescence polarization, HTS; Q92743; recombinant HTRA1, FP-rhodamine activity-based probe; inhibition, % at 5.96 µM; 0.5% of 340,000 active; in the data active = inhibition above about 36%
Target sequence (Q92743 whole entry, looked up): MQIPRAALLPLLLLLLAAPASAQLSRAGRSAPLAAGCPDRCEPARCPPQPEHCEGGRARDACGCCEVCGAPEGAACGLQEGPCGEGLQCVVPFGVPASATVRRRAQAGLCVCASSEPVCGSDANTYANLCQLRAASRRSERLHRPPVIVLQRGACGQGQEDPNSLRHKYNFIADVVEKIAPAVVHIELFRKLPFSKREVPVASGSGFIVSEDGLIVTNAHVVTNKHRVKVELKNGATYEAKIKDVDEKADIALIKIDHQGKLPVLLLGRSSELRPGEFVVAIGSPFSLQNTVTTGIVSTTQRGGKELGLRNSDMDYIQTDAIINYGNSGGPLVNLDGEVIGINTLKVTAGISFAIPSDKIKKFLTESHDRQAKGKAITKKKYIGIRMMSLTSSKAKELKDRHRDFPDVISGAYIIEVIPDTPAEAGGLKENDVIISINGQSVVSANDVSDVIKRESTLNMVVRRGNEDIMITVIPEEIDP
ABHD4 inh – ABHD4 inhibitors, primary screen, biochemical, fluorescence polarization, mouse. (Lyso)-N-acylphosphatidylethanolamine lipase (Mus musculus), Q8VD66. purified mABHD4, FP-Rh probe fluorescence polarization. inhibition, % at 8.92 µM. 0.54% of 370,000 active. AID 720543, 2013;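 active = inhibition exceeding the mean over every tested compound plus 3 SD, cut at about 30% in these data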
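Doses – 8.92 µM, single dose · Material – wild-type mouse ABHD4 protein · Replication – single well per compound (singlicate) · Measure – percent inhibition of probe binding, normalized to plate controls · Schedule – 45 min compound pre-incubation plus 60 min probe step, 25 °C · Detection – fluorescence polarization with parallel and perpendicular emission, 525/598 nm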
TCR CD3 inh – inhibitors of human TCR-CD3 interaction, primary screen, biochemical, fluorescence, TAMRA-labeled TCR probe; AID 651800, 2012; T-cell receptor (TCR); 0.37% of 360,000 active; inhibition, % at 9.4 µM; in the data active = inhibition above about 19%;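 also: recombinant mutant TCR 2C K166C tagged with TAMRA read by polarization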
SIAE inh – human SIAE inhibitors, primary screen, biochemical, fluorescence polarization, FP-Rh probe, 1536-well HTS. 0.69% of 370,000 active. SIAE FP-Rh probe binding. Sialate O-acetylesterase (Homo sapiens), Q9HAT2. inhibition, % at 9.66 µM;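 active = inhibition above a cutoff: mean of compounds within the control limits plus 3 SD of those, cut at about 17% in these data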
ARNT Alpha ctr – AlphaScreen signal interference compounds, dose response, artefact control for ARNT-TACC3 interaction inhibitor project, biochemical, luminescence, cherry-pick; shares compounds with ARNT TACC3 PPI; His-ARNT PASB-GST AlphaScreen artifact counter-screen; AC50, µM (doses to about 68 µM); 50% of 1,200 active; AID 651705, 2012;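 active = every separate test run was called active for a drop in luminescence, with AC50 within twice the top valid dose, actives reach about 71 µM in these data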
Each line names hits and unclear results; the compound was inactive in the other large screens (follow-up assays come after a bar, where shown). Only some compounds are listed: those with a hit (about 1.8% of all), similar ones and a draw of the others.

COc1cc(NC(=O)COC(=O)CC(NC(C)=O)c2ccccc2)cc(OC)c1 (stereo unspecified)	none (no result: ARNT TACC3 PPI)
O=C(COC(=O)c1ccc2ncsc2c1)NC(=O)c1ccccc1	none
Nc1[nH]c(C(=O)c2ccccc2)c(-c2ccc(Br)cc2)c1C(=O)NCCc1c[nH]c2ccccc12	none (no result: ARNT TACC3 PPI, HTRA1 inhibitor)
O=C(NCc1ccccc1)c1cc(-c2ccccc2)on1	none (no result: ARNT TACC3 PPI, HTRA1 inhibitor, ABHD4 inh, TCR CD3 inh, SIAE inh) | ARNT Alpha ctr inactive
Cc1ccc(CNC(=O)c2cc(-c3ccccc3)on2)cc1	none (no result: ARNT TACC3 PPI, HTRA1 inhibitor, ABHD4 inh, TCR CD3 inh, SIAE inh) | ARNT Alpha ctr inactive
Cc1ccc(S(=O)(=O)Nc2ccc3c(c2)C(=O)c2ccccc2-3)cc1	none (no result: ARNT TACC3 PPI, HTRA1 inhibitor)
O=C(CC(c1ccccc1)c1ccccc1)Nc1ccc(O)cc1	none
COc1ccc(OC)c(NC(=O)CSc2ccc3nnc(-c4ccccn4)n3n2)c1	ARNT TACC3 PPI 53.3 | ARNT Alpha ctr inactive
Cc1cccc(S(=O)(=O)N2CCCCN3[C@H](CO)[C@@H](c4ccc(-c5cccnc5)cc4)[C@@H]3C2)c1	none (no result: HTRA1 inhibitor, ABHD4 inh, TCR CD3 inh, SIAE inh)
O=C(NCCCCO)c1cc(-c2ccccc2)on1	none (no result: ARNT TACC3 PPI, HTRA1 inhibitor, ABHD4 inh, TCR CD3 inh, SIAE inh) | ARNT Alpha ctr inactive
Oc1c(Br)cccc1/C=N/c1ncn[nH]1	ARNT TACC3 PPI 51.3 | ARNT Alpha ctr inactive
CC(OC(=O)Cc1c(F)cccc1Cl)C(=O)NC1(C#N)CCCCC1 (stereo unspecified)	ARNT TACC3 PPI active | ARNT Alpha ctr inactive
O=C(NCc1ccccn1)c1n[nH]c(=O)c2ccccc12	none
C[C@@H]1CN([C@@H](C)CO)C(=O)c2cc(C#CC(C)(C)O)cnc2O[C@@H]1CN(C)Cc1ccccn1	none (no result: HTRA1 inhibitor, ABHD4 inh, TCR CD3 inh, SIAE inh)
Cc1c(NC(=S)NC(=O)c2cccc([N+](=O)[O-])c2)c(=O)n(-c2ccccc2)n1C	none
COC(=O)c1[nH]c2cc(OC)c(OC)cc2c1NC(=O)Oc1ccccc1	ARNT TACC3 PPI 35.1 | ARNT Alpha ctr inactive
CNC[C@@H]1Oc2cc(C#CCN(C)C)ccc2S(=O)(=O)N([C@H](C)CO)C[C@H]1C	none (no result: HTRA1 inhibitor, ABHD4 inh, TCR CD3 inh, SIAE inh)
COc1ccc(NC(=O)Nc2ccc3c(c2)C(=O)N([C@H](C)CO)C[C@H](C)[C@@H](CN(C)C(=O)Nc2ccc(F)cc2)O3)cc1	none (no result: HTRA1 inhibitor, ABHD4 inh, TCR CD3 inh, SIAE inh)
COc1ccc2cc1Oc1ccc(cc1)C[C@H]1c3cc(c(OC)cc3CCN1C)Oc1c(OC)c(OC)cc3c1[C@@H](C2)N(C)CC3	ARNT TACC3 PPI 30.1 | ARNT Alpha ctr inactive
Oc1ccc(CN2CCC(Cc3ccccc3)CC2)c2cccnc12	none (no result: ARNT TACC3 PPI, HTRA1 inhibitor) | ARNT Alpha ctr 4.96µM
NC1=NN=C(N2N=C(c3ccco3)CC2(O)C(F)(F)F)n2ncnc2C1 (stereo unspecified)	ARNT TACC3 PPI 72.9 | ARNT Alpha ctr inactive
O=C(C[C@@H]1CC[C@@H]2[C@H](COC[C@@H](O)CN2Cc2ccccc2F)O1)N1CCc2ccccc2C1	none (no result: HTRA1 inhibitor, ABHD4 inh, TCR CD3 inh, SIAE inh)
Cc1cc2c(NC(=O)CC(C)(C)CC(=O)O)cccc2nn1	ARNT TACC3 PPI 27.2 | ARNT Alpha ctr inactive
COC(=O)C(CC#Cc1ccc2c(c1)[C@]1(C(=O)N2)[C@H](c2ccc(OCCO)cc2)N2[C@H](c3ccccc3)[C@H](c3ccccc3)OC(=O)[C@H]2[C@@H]1C(=O)N1CCCCCCC1)C(=O)OC	ARNT TACC3 PPI 63.3 (no result: HTRA1 inhibitor, ABHD4 inh, TCR CD3 inh, SIAE inh) | ARNT Alpha ctr inactive
COc1ccc(CO/N=C/c2c(C)[nH]c(=O)[nH]c2=O)cc1	none
O=[N+]([O-])c1ccc(N=Nc2c(O)[nH]c3ccc(F)cc23)cc1	none
Cc1occc1C(=O)NNC(=O)Nc1ccc(F)cc1F	none
CN(C)CCCNC(=O)C[C@@H]1CC[C@H]2[C@H](COc3ccc(NC(=O)NC4CCCC4)cc3C(=O)N2C)O1	none (no result: HTRA1 inhibitor, ABHD4 inh, TCR CD3 inh, SIAE inh)
CC(C)COCc1ccc(O)c2ncccc12	ARNT TACC3 PPI 67.1 | ARNT Alpha ctr 17.6µM
Cc1ccccc1-n1c(SCC(=O)Nc2ccc3c(c2)OCO3)nnc1-c1ccccn1	ARNT TACC3 PPI 60.7 | ARNT Alpha ctr inactive
Cc1nnc(N/N=C/c2ccc(-c3ccc(Br)cc3)o2)n1N	ARNT TACC3 PPI 50.8 | ARNT Alpha ctr inactive
